Source: PubChem
MrgX1 ag: agonists of human MrgX1 receptor, primary screen, HEK293 cells, Fluo-4 calcium flux; Fluo-4 calcium fluorescence, agonist mode; hits give high values; B-score at 10 µM; actives 0.44% (n = 310,000);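 active means calcium response B-score plate-corrected fluorescence ratio at least 3 library SD, with starting fluorescence B-score inside 5 SD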
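Assay system: stable human MrgX1 HEK293 cell line. Quantity: 15,000 cells per well. Schedule: cells plated overnight, dye loaded 0.5 h 37 °C, 0.5 h room temperature. Detection: Fluo-4 NW calcium-flux fluorescence, kinetic read. Read-out basis: peak-minus-minimum fluorescence over baseline, converted to B scores. Control set: positive and negative control wells on each plate.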
RGS4 act: RGS4 potentiators or activators, primary screen, cell-based, HEK293 M3R inducible RGS4, calcium flux; carbachol calcium flux Fluo4; hits give low values; actives 0.92% (n = 310,000); B-score at 10 µM; AID 463111, 2010;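 active means B-score of the integrated calcium signal more than 4 SD below the library mean, with starting fluorescence not abnormally high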;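 further: negative B-score means reduced calcium response which marks RGS4 activation or potentiation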
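test system = M3R-expressing HEK293 line, RGS4 induced by doxycycline | probe or stimulus = carbachol at ECmax as muscarinic agonist stimulus | timing = dye loading 30 min 37 °C, buffer rest 30 min RT | signal = calcium dye Fluo4 fluorescence | evaluation = B score from integrated fluorescence ratio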
MrgX1 PAM: positive allosteric modulators of MrgX1, primary screen, HEK293 cells, Fluo-4 calcium flux. Mas-related G-protein coupled receptor member X1 (Homo sapiens), Q96LB2. FDSS; hits give high values. B-score at 10 µM. actives 0.63% (n = 310,000);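 active means plate-corrected calcium response at least 3 library SD above typical, normal starting fluorescence, not activating the receptor alone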;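 further: compound read alongside a low EC10 to EC30 dose of BAM8-22 agonist; peak minus trough fluorescence over baseline measured at the second addition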
MrgX1 antagonist: antagonists of human MrgX1 receptor, primary screen, HEK293 cells, Fluo-4 calcium flux; Mas-related G-protein coupled receptor member X1 (Homo sapiens), Q96LB2; BAM8-22 antagonism; hits give low values; B-score at 10 µM; actives 1.3% (n = 310,000); AID 588676, 2011;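 active means calcium-response B-score plate-corrected more than 3 library SD below zero, starting fluorescence within 5 deviations, no agonist response on first addition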;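 further: peak minus trough fluorescence over baseline after final BAM8-22 challenge near maximal dose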
PHOSPHO1 block: PubChem AID 1565 | actives 1.1% (n = 290,000) | inhibition, % at 13.3 µM | recombinant PHOSPHO1, absorbance phosphatase assay | Phosphoethanolamine/phosphocholine phosphatase (Homo sapiens), Q8TCT1; in the data active means inhibition above about 60%
Target sequence (Q8TCT1 whole entry, looked up): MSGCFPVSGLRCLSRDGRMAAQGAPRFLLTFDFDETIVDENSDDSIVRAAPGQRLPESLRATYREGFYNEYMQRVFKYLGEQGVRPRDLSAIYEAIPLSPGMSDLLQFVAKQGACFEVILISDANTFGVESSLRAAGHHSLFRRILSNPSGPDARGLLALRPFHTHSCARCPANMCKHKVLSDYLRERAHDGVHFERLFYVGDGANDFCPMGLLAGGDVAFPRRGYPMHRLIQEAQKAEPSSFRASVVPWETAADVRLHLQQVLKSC
RGS4 inh: RGS4 inhibitors, primary screen, cell-based, HEK293 M3R inducible RGS4, calcium flux; Regulator of G-protein signaling 4 (Homo sapiens), P49798; Fluo-4 calcium flux; hits give high values; triggered by carbachol at its EC20; B-score at 10 µM; actives 0.45% (n = 310,000);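 active means B-score, a plate-corrected calcium signal, over three deviations above library mean, with baseline fluorescence within five deviations of library mean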;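 further: RGS4 expression induced by doxycycline in cells with stable M3 receptor; B-score is computed from the integrated fluorescence ratio over baseline after carbachol; higher B-score means a larger calcium signal and so more RGS4 inhibition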
Target sequence (P49798 whole entry, looked up): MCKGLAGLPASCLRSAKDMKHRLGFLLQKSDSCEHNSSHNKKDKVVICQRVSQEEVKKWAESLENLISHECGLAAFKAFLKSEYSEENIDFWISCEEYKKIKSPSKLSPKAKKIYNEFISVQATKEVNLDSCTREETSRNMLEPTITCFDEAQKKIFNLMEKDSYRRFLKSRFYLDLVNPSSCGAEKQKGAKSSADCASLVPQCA
The depositor's hits bear a star; i = inactive; x = no result shown. Most compounds without a hit are left out; they make up all but 4.5% or so of the library.

SMILES	MrgX1 ag	RGS4 act	MrgX1 PAM	MrgX1 antagonist	PHOSPHO1 block	RGS4 inh
COc1ccc(-c2nn(-c3ccccc3)cc2/C=N/NS(=O)(=O)c2ccccc2)cc1	i	i	i	i	38	i
COc1ccc(-c2ccc(/C=C3/C(=N)N4C(C)=CSC4=NC3=O)o2)c([N+](=O)[O-])c1	29*	i	i	i	8	i
O=c1c2ccccc2ncn1-c1ccc(Br)cc1[N+](=O)[O-]	i	i	i	i	8	i
Cc1ccc(-c2cc(C(F)(F)F)n3nc(C(=O)NCCCn4ccnc4)cc3n2)cc1C	i	i	i	i	3	i
NS(=O)(=O)c1ccc(N/N=C/c2ccccc2Br)cc1	i	i	6.8*	i	17	i
CCOc1ccc(C(=O)OCn2nnc3ccccc3c2=O)cc1OC	i	i	i	-7.6*	-6	i
COc1ccc(C(CCN2CCCCC2)c2c(OC)cc(OC)c3c(-c4ccccc4)cc(=O)oc23)cc1 (stereo not drawn)	i	i	14*	i	4	i
CCOc1ccc(NC(=O)CSc2ccc(-c3cccnc3)nn2)cc1	i	i	i	i	18	i
Cc1cc(-n2c(C)cc(C(=O)CSc3nc4ccccc4c(=O)n3Cc3ccco3)c2C)no1	i	i	i	-6.3*	-10	i
O=C(NCCC1CC1(Cl)Cl)Nc1ccccc1 (stereo not drawn)	i	i	i	i	12	i
CC(C)(C)[C@H]1C=C(C(=O)N2CCN(Cc3ccccc3)CC2)O[C@@H](OCc2ccc(CO)cc2)C1	i	i	7.4*	i	28	i
O=[N+]([O-])c1cc([N+](=O)[O-])c(Oc2ccccc2F)cc1NN1CCCCC1	i	-7*	i	i	15	i
Cc1cc2cccc(C)c2nc1SCC(=O)N(C)c1nc(-c2ccccc2)cs1	i	i	i	i	19	i
CC1(C)Oc2ccc3ccc(=O)oc3c2/C(=C/N)C1=O	i	i	i	i	73*	i
CCn1c(-c2cc(-c3cc(OC)ccc3OC)nc3ccccc23)n[nH]c1=S	i	i	i	i	90*	i
Cc1ccc(C(c2sc3nc(C)nn3c2O)N2CCN(CCO)CC2)cc1 (stereo not drawn)	i	i	i	i	-10	i
O=[N+]([O-])c1ccc(Cl)c2c1C1C=CCC1C(c1ccccn1)N2 (stereo not drawn)	i	i	i	-5.6*	8	i
Nc1cc(=O)[nH]c(SCC(=O)NNC(=O)Cc2ccccc2)n1	i	i	i	i	36	i
O=C(O)c1cccc(CN2C(=O)S/C(=C/c3ccccc3[N+](=O)[O-])C2=O)c1	i	i	11*	i	24	i
C/C(CCN1CCc2nc(-c3ccccc3)c(-c3ccccc3)cc2C1)=N\O[C@@H](C)c1cn([C@H](CO)Cc2ccccc2)nn1	i	-8.9*	i	i	8	i
COc1ccc(CCNc2nc(-c3ccc(O)cc3)cs2)cc1OC	i	i	i	i	4	i
CCCCSCCCNC(=O)Nc1ccc(CC)cc1	i	i	i	i	21	i
CCc1ccccc1-n1c(-c2ccncc2)n[nH]c1=S	i	i	i	i	90*	i
O=C(OCC(=O)N1CCN(C(=O)c2ccco2)CC1)c1cc(-c2ccco2)nc2ccccc12	i	i	i	i	69*	i
C=CCn1c(-c2csc3c2CCC(C)C3)n[nH]c1=S (stereo not drawn)	i	i	i	i	20	i
SMILES	MrgX1 ag	RGS4 act	MrgX1 PAM	MrgX1 antagonist	PHOSPHO1 block	RGS4 inh
CCN(CC)S(=O)(=O)c1cccc(-c2n[nH]c(=S)n2/N=C/c2ccc(OC)cc2)c1	i	i	i	i	83*	i
CC1CCC2(CC1)OCC1(CCC3(COC4(CCC(C)CC4)OC3)C1=O)CO2 (stereo not drawn)	i	i	i	i	1	i
COc1ccc(CNc2nc(-c3ccccc3)nn2C(=O)c2ccc([N+](=O)[O-])cc2)cc1	i	i	i	i	1	i
Cn1c(N)c(C#N)c2c(c1=S)CSC(C)(C)C2	i	i	i	i	91*	i
CC1(C)Oc2ccc3ccc(=O)oc3c2-c2cnoc21	i	i	i	i	95*	i
Cc1cccc(-n2ncc3c(NCc4ccccc4)ncnc32)c1	i	i	i	i	-6	i
O=C(CC(C(=O)O)c1ccc(Cl)cc1)c1ccc(Cl)c(Cl)c1 (stereo not drawn)	i	i	i	i	33	i
Cc1ccc(C)c(OCc2cc(C(=O)N3CCc4sccc4C3)no2)c1	i	i	i	i	18	i
O=C(NC(O)C(=O)c1ccc(F)cc1)c1ccc(F)cc1 (stereo not drawn)	i	i	i	i	x	i
Cn1cccc1Cc1nnc(SCC(=O)NCc2ccccc2)n1-c1ccc(F)cc1	i	i	i	i	11	i
Cc1c(NC(=O)OCCNC(=O)COc2c(Cl)cccc2Cl)sc(=S)n1C	i	i	i	i	54	i
COc1cccc(-c2nn(-c3ccccc3)cc2C(=O)O)c1	i	i	i	i	-5	i
CCOc1cc(/C=C2/NC(=O)N(CC(=O)Nc3cccc(C)c3)C2=O)ccc1OC	i	i	i	-7.1*	-14	i
COc1ccc(-n2nc(C(=O)NCC(=O)NCCC3=CCCCC3)c3ccccc3c2=O)cc1	i	i	i	i	43	i
O=C(O)CC(c1ccccc1)n1cccc1 (stereo not drawn)	i	i	i	i	87*	i
COc1ccc(CNC(=O)C2CCC(CNc3nc(=S)[nH]c4ccccc34)CC2)cc1 (stereo not drawn)	i	i	12*	i	17	i
Cn1c(SCC(=O)NC2CC2)nnc1-c1cccs1	i	i	i	i	10	i
CCOC(=O)C1C(c2cccc([N+](=O)[O-])c2)C2C(=O)NN=C2CC1(C)O (stereo not drawn)	i	i	i	i	-38	i
